Data: ChEMBL document CHEMBL4828701, “An Integrated Strategy for the Detection, Dereplication, and Identification of DNA-Binding Biomolecules from Complex Natural Product Mixtures” (J Nat Prod, 2021)
The source made the active and inactive calls. No cut-off for these calls is given here.

Columns and labels:
[1] = test system: Salmon testes DNA; assay: Covalent binding affinity to salmon DNA measured after 30 mins by UV based spectroscopic method; type: nucleic-acid assay; details: Salmo salar
Summary of the method: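 After 30 min room-temperature incubation with salmon sperm DNA in TE/15% glycerol buffer and 100 kDa ultrafiltration, retained complexes were washed with 30% MeOH (3× 5000g, 10 °C). Ligands were then released with 95% MeOH/1% formic acid for 20 min, refiltered, dried, taken up in MeOH, and analysed by LC-PDA-MS/MS against no-DNA controls.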

[2] = Aqueous solubility of the compound; details: buffer
[3] = test system: Salmon testes DNA; assay: Binding affinity to salmon DNA groove measured after 30 mins by UV based spectroscopic method; type: nucleic-acid assay; details: Salmo salar
Summary of the method: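 Compounds (typically 5–50 μg) in 200 μL water/MeOH were added to 400 μL salmon sperm DNA stock (1 mg/mL in 10 mM Tris, 1 mM EDTA, pH 8.0, 15% glycerol) and incubated 30 min at room temperature. Samples were ultrafiltered (100 kDa, 5000g, 10 °C), and filtrate peak areas (UV 254 nm, LC-PDA-MS/MS) were compared with no-DNA buffer controls.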

[4] = test system: HCC1937; assay: Antiproliferative activity against human HCC1937 assessed as cell growth inhibition after 48 hrs by SRB assay; type: functional
Summary of the method: (§1)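 HCC1937, HCC70 and SJCRH30 cells in RPMI-1640 with 10% FBS and 50 μg/mL gentamicin, 37 °C, 5% CO2, used within 4 months of thaw. Plated cells adhered overnight before 48 h compound exposure (DMSO 0.5% v/v final). Read-out was SRB, with GI50 by nonlinear regression from 3 or 4 experiments ±SEM.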

[5] = test system: MDA-MB-453; assay: Antiproliferative activity against human MDA-MB-453 assessed as cell growth inhibition after 48 hrs by SRB assay; type: functional
Summary of the method: (§2)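 MDA-MB-231 and MDA-MB-453 cells in modified IMEM with 5% FBS and 30 μg/mL gentamicin, 37 °C, 5% CO2, used within 4 months of thaw. After overnight adherence, cells had 48 h compound treatment (DMSO 0.5% v/v final). Growth was read by SRB assay, with GI50 from nonlinear regression as the mean of 3 or 4 experiments ±SEM.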

[6] = test system: SJRH30; assay: Antiproliferative activity against human SJRH30 assessed as cell growth inhibition after 48 hrs by SRB assay; type: functional; summary of the method: as §1
[7] = test system: MDA-MB-231; assay: Antiproliferative activity against human MDA-MB-231 assessed as cell growth inhibition after 48 hrs by SRB assay; type: functional; details: for CC50: read-out: LC50 (the source's name); summary of the method: as §2
[8] = test system: A673; assay: Antiproliferative activity against human A673 assessed as cell growth inhibition after 48 hrs by SRB assay; type: functional; details: for CC50: read-out: LC50 (the source's name)
Summary of the method: (§3)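 A-673 and HCC1806 cells in RPMI-1640 with 5% FBS, 37 °C, 5% CO2, used within 4 months of thaw. Cells were plated and left overnight, then exposed to compounds in DMSO (0.5% v/v final) for 48 h. SRB staining followed, with GI50 fitted by nonlinear regression, as the mean of 3 or 4 experiments ±SEM.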

[9] = test system: HCC1806; assay: Antiproliferative activity against human HCC1806 assessed as cell growth inhibition after 48 hrs by SRB assay; type: functional; details: for CC50: read-out: LC50 (the source's name); summary of the method: as §3
[10] = test system: HCC70; assay: Antiproliferative activity against human HCC70 assessed as cell growth inhibition after 48 hrs by SRB assay; type: functional; details: for CC50: read-out: LC50 (the source's name); summary of the method: as §1

Compound | solubility [2] | GI50 [4] [µM] | TGI [4] [µM] | GI50 [5] [µM] | TGI [5] [µM] | GI50 [6] [µM] | TGI [6] [µM] | GI50 [7] [µM] | TGI [7] [µM] | CC50 [7] [µM] | GI50 [8] [µM] | TGI [8] [µM] | CC50 [8] [µM] | GI50 [9] [µM] | TGI [9] [µM] | CC50 [9] [µM] | GI50 [10] [µM] | TGI [10] [µM] | CC50 [10] [µM] | further results
N[C@@H](Cc1ccc(N(CCCl)CCCl)cc1)C(=O)O [MELPHALAN] | Insoluble |  |  |  |  |  |  |  |  |  |  |  |  |  |  |  |  |  |  | Activity [1]: Active
Nc1c2ccccc2nc2ccccc12 [AMINACRINE] | Insoluble |  |  |  |  |  |  |  |  |  |  |  |  |  |  |  |  |  |  | 
NC[C@@H]1O[C@H](O[C@H]2[C@@H](O)[C@H](O[C@@H]3[C@@H](O)[C@H](N)C[C@H](N)[C@H]3O[C@H]3O[C@H](CN)[C@@H](O)[C@H](O)[C@H]3N)O[C@@H]2CO)[C@H](N)[C@@H](O)[C@@H]1O [FRAMYCETIN] | Soluble |  |  |  |  |  |  |  |  |  |  |  |  |  |  |  |  |  |  | Activity [3]: Active
COc1ccc2cc1Oc1ccc(cc1)C[C@H]1c3c(cc4c(c3Oc3cc5c(cc3OC)CCN(C)[C@@H]5C2)OCO4)CCN1C [CEPHARANTHINE] |  | 6 | 14 | 5.5 | 7.8 | 3.8 | 5.7 | 5.3 | 7.7 | 12 | 4.5 | 5.8 | 7.5 | 7.2 | 12 | 19 | 5.8 | 9.6 | 17 | 
COc1cc2c(cc1O)[C@@H](Cc1ccc(O)c(Oc3ccc(C[C@@H]4c5cc(OC)c(OC)cc5CCN4C)cc3)c1)N(C)CC2 [DARUISOLINE] |  | 6.9 | 11 | 9 | 14 | 3.7 | 6 | 13 | 19 | 30 | 9.2 | 13 | 19 | 17 | 27 | 41 | 8.8 | 13 | 19 | 
Cc1c2ccncc2c(C)c2c1[nH]c1ccccc12 [ELLIPTECINE] | Insoluble |  |  |  |  |  |  |  |  |  |  |  |  |  |  |  |  |  |  | 
CN(C)CCN(Cc1cccs1)c1ccccn1 [METHAPYRILENE] | Insoluble |  |  |  |  |  |  |  |  |  |  |  |  |  |  |  |  |  |  | 
COc1ccc2cc1Oc1ccc(cc1)C[C@H]1c3cc(c(OC)cc3CCN1C)Oc1c(OC)c(OC)cc3c1[C@H](C2)N(C)CC3 [FANCHININ] |  | 4.2 | 10 | 3.3 | 4.8 | 3 | 4.3 | 5 | 7.4 | 12 | 4 | 6 | 8.9 | 5.1 | 8.5 | 15 | 3.4 | 5.9 | 11 | 
O=NN(CCCl)C(=O)NCCCl [CARMUSTINE] | Insoluble |  |  |  |  |  |  |  |  |  |  |  |  |  |  |  |  |  |  | Activity [1]: Active
